Source: PubChem BioAssay (The Scripps Research Institute Molecular Screening Center)
HGIII-sPLA2 inh – Inhibits HGIII-sPLA2 liposome hydrolysis, primary screen. QFRET BODIPY PC-A2 liposome hydrolysis, fluorescence. inhibition, % at 12.2 µM. 0.56% of 370,000 active;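 active = inhibition above mean plus 3 SD of compounds lying within the high and low control bounds, cut at about 19% in these data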;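 also: 0% = median of test compound wells and 100% = no enzyme DMSO wells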
Target sequence (Q9NZ20 whole entry, looked up): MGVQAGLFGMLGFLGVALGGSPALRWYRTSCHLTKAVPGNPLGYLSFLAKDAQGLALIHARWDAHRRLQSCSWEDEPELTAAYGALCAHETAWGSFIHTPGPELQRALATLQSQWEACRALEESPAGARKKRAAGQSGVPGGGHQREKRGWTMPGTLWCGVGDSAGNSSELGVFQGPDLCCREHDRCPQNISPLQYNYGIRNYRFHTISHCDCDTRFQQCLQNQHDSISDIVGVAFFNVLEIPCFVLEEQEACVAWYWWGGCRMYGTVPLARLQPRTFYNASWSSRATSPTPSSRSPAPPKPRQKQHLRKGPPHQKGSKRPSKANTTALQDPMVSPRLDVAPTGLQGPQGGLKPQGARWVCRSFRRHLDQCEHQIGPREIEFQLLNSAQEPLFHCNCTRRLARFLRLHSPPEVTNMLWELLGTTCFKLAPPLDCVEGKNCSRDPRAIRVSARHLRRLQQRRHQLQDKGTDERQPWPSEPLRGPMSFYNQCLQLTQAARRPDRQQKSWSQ
M18AAP inhibitor – blocks P. falciparum M18 aspartyl aminopeptidase. recombinant PfM18AAP, H-Glu-NHMec fluorogenic cleavage. inhibition, % at 7.35 µM. 1.2% of 290,000 active. AID 1822;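 active = inhibition above the campaign mean inhibition over all tested compounds plus 3 SD, cut at about 28% in these data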;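 also: 0% = plate median of test compound wells and 100% = 2 mM ZnCl2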
IMP-1 inh-1 – inhibitors of Pseudomonas aeruginosa IMP-1 metallo-beta-lactamase; AID 1556; purified IMP-1, nitrocefin hydrolysis, epi-absorbance fluorescence; 0.45% of 290,000 active; inhibition, % at 5.6 µM;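 active = inhibition above the mean plus 3 SD of all compounds in the same screening run, cut at about 4.5% in these data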;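 also: 0% = IMP-1 with DMSO and 100% = DMSO wells lacking enzyme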
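System: Purified recombinant IMP-1 metallo-beta-lactamase enzyme | Measured by: Fluorescence quenching readout, ex 480/em 530 nm | Replication: Singlicate | Incubation: 15 min preincubation plus 25 min reaction at 25 °C | Evaluation: Percent inhibition from optical density relative to buffer-blank wells | Benchmarks: DMSO with and without IMP-1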
VIM-2 inh – inhibitors of Pseudomonas aeruginosa VIM-2 metallo-beta-lactamase | purified VIM-2, nitrocefin hydrolysis, epi-absorbance fluorescence | inhibition, % at 5.6 µM | 0.89% of 290,000 active;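 active = inhibition above the mean of all tested compounds plus 3 SD, cutoff set per screening run, cut at about 7.5% in these data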;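 also: red hydrolysis product quenches plate fluorescence so inhibitors raise well fluorescence; 0% = enzyme with DMSO and 100% = DMSO without enzyme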
IMP-1 inh-2 – selectivity counter-screen for VIM-2 inhibitors: IMP-1 metallo-beta-lactamase inhibitors; shares compounds with VIM-2 inh; purified IMP-1, nitrocefin hydrolysis, epi-absorbance fluorescence; inhibition, % at 5.6 µM; 1,300 tested, under 10 active; AID 1856; call rule not given here;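 also: 0% = enzyme with vehicle and 100% = vehicle without enzyme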
VIM-2 FRET ctr – VIM-2 FRET inhibition, artifact counter-screen | shares compounds with VIM-2 inh | purified VIM-2, CCF2 FRET substrate hydrolysis | inhibition, % at 5.6 µM | 23% of 1,300 active | AID 1857;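 active = inhibition above the mean of all tested compounds plus 3 SD, cut at about 19% in these data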;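 also: 0% = VIM-2 plus DMSO and 100% = no enzyme wells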
TEM-1 counter – selectivity counter-screen for VIM-2 inhibitors: E. coli TEM-1 inhibitors; Purified TEM-1, nitrocefin hydrolysis, epi-absorbance fluorescence; inhibition, % at 5.6 µM; shares compounds with VIM-2 inh; 3% of 1,300 active; AID 1866;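 active = inhibition above that campaign's mean inhibition plus 3 SD, cut at about 0.46% in these data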;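 also: 0% = TEM-1 with DMSO and 100% = TEM-1 with 100 µM potassium clavulanate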
Target sequence (P62593 whole entry, looked up): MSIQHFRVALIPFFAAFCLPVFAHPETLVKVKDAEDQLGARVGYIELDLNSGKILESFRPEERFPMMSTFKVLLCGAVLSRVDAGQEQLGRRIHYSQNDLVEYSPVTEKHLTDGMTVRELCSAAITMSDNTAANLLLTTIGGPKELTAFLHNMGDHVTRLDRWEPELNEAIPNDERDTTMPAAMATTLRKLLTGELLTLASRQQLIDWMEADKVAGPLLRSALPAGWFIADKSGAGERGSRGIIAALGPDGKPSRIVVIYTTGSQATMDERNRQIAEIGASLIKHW
VIM-2 confirm 2 – confirmation of P. aeruginosa VIM-2 metallo-beta-lactamase inhibitors | shares compounds with VIM-2 inh | purified VIM-2, nitrocefin hydrolysis, epi-absorbance | inhibition, % at 5.6 µM | 96% of 1,300 active | AID 2187;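 active = inhibition of the VIM-2 beta-lactamase enzyme above about 11% from the earlier first-round screen, limit read from the data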;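 also: 0% = VIM-2 with DMSO and 100% = buffer wells without enzyme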
* hit, by the source's call; x = not tested or not shown. A selection: hits, their analogues and other compounds. The true share with any hit is near 2.4%.

SMILES | HGIII-sPLA2 inh | M18AAP inhibitor | IMP-1 inh-1 | VIM-2 inh | IMP-1 inh-2 | VIM-2 FRET ctr | TEM-1 counter | VIM-2 confirm 2
O=C(NCC1CCCCC1)c1cccc([N+](=O)[O-])c1 | 16 | 1 | 2 | -1 | x | x | x | x
COc1ccc(C(=O)c2no[n+]([O-])c2C(=O)c2ccc(OC)cc2)cc1 | -4 | -1 | -4 | -2 | x | x | x | x
C[C@H](O)[C@@H]1CN2CCc3ccc(N4CCOCC4)cc3[C@@H]2C[C@@H]1N(C)C(=O)c1ccco1 | 2 | x | x | x | x | x | x | x
O=C(c1cc2cc(Cl)ccc2oc1=O)N1CCOCC1 | 1 | 0 | 1 | 0 | x | x | x | x
Cn1c2ccccc2c(=O)c2cc(NCCCN3CCOCC3)ccc21 | 3 | x | x | x | x | x | x | x
CCC(c1n[nH]c(=S)n1-c1ccccc1)N(C)C (stereo not given) | 4 | 31* | -6 | 17* | -3 | 34* | -4 | 26*
Cc1cc([N+](=O)[O-])c(C)cc1-c1ccc(/C=N/n2cnnc2)o1 | -4 | 15 | -3 | 44* | -1 | -1 | -5 | 50*
Cn1nc(-c2ccc(OCC(N)=O)cc2)c2ccccc2c1=O | 1 | 1 | -4 | 13* | -2 | 0 | -5 | 30*
COC(=O)C1Sc2[nH]c(=O)sc2C2c3ccccc3OC(=O)C12 (stereo not given) | 9 | 8 | 1 | -1 | x | x | x | x
Clc1ccc(CN2CCN(c3ncc(Cc4ccccc4)cn3)CC2)c(Cl)c1 | 3 | x | x | x | x | x | x | x
Cc1c(OCC(=O)NC2CCN(Cc3ccccc3)CC2)ccc2c3c(c(=O)oc12)CCC3 | -3 | 1 | 0 | 36* | -3 | 0 | -13 | 45*
CCn1c(C)nc2cc(C(=O)N/N=C/c3cccc(OC)c3O)ccc21 | -12 | 13 | -3 | -4 | x | x | x | x
Cc1ccc(-c2nnc3c4ccccc4c(C)nn23)cc1NC(=O)CN1CCOCC1 | x | -4 | -4 | -3 | x | x | x | x
CCCOc1ccccc1C(=O)Nc1ccc(S(=O)(=O)N2CCN(C)CC2)cc1 | -14 | -9 | -1 | 51* | -2 | -1 | -7 | 65*
COc1cc(OC)c(OC)cc1/C=N/NC(=O)CC1C(=O)NN=C1C (stereo not given) | 5 | -15 | -1 | 37* | -3 | 66* | -5 | 55*
CC(=O)C1=CCC(c2ccccc2)N(S(C)(=O)=O)C1 (stereo not given) | -6 | x | x | x | x | x | x | x
CCc1cc2c(CN3CCN(CC)CC3)cc(=O)oc2cc1O | -2 | -10 | 0 | 21* | -4 | -22 | -6 | 25*
Cc1cc(-c2ccc(/C=N/n3cnnc3)o2)ccc1Cl | 1 | 16 | -2 | 14* | -2 | -9 | -2 | 37*
Cc1ccccc1CN1CCCCC(NC(=O)c2cc(-c3ccccc3)no2)C1=O (stereo not given) | -5 | x | x | x | x | x | x | x
C=CCSc1nc2c(C(=O)OCC)nnn2c2ccccc12 | 18 | 3 | -3 | 28* | -4 | -4 | -11 | 39*
CCN1C(=O)/C(=C2\SC(N3CCOCC3)=NC2=O)c2ccccc21 | 3 | -8 | -1 | 15* | -2 | -1 | -7 | 24*
COCCCNC(=O)c1cc2c(=O)n3cccc(C)c3nc2n(C(C)C)c1=N | 6 | 4 | -4 | 13* | 0 | -79 | 1.1* | 28*
COc1cccc(/C=N/NC(=S)Nc2cccc(S(=O)(=O)N(C)C)c2)c1 | 7 | -3 | -2 | 4 | x | x | x | x
CC(C(=O)OCC(=O)c1ccc([N+](=O)[O-])cc1)N1C(=O)C2C3C=CC(C3)C2C1=O (stereo not given) | 6 | 23 | -1 | -3 | x | x | x | x
COC(=O)[C@]12C[C@H](CC(=O)NCC3CCCCC3)C(=O)N(Cc3cccc4ccccc34)C1=C[C@H](COCc1ccccc1)O[C@@H]2C | -13 | x | x | x | x | x | x | x
SMILES | HGIII-sPLA2 inh | M18AAP inhibitor | IMP-1 inh-1 | VIM-2 inh | IMP-1 inh-2 | VIM-2 FRET ctr | TEM-1 counter | VIM-2 confirm 2
COc1ccc(-c2cc3c(=O)n(CC(=O)NCCCN4CCC(N5CCCCC5)CC4)nc(C)n3n2)cc1 | -2 | -8 | -3 | 24* | -3 | 1 | -2 | 32*
O=C(Nc1ccc(F)cc1)c1ccc(Br)c(S(=O)(=O)N2CCOCC2)c1 | 5 | -3 | 0 | 0 | x | x | x | x
CN(C)CCNC(=O)c1ccc(-c2nn(C)c(=O)c3ccccc23)cc1 | 7 | -2 | -3 | 32* | -3 | -1 | -5 | 50*
CC(/C=N/n1c(-c2ccco2)n[nH]c1=S)=C\c1ccccc1 | 6 | 17 | -3 | 13* | -3 | 40* | -7 | 23*
CCCc1cc(N2CCN(C(=O)c3ccco3)CC2)n2c(nc3ccccc32)c1C#N | 0 | 4 | 1 | 14* | -3 | -10 | -5 | 28*
CCn1c(=O)c2cc(C(=O)NCCN(C)C)sc2c2ccccc21 | -4 | 1 | -1 | 13* | -2 | 1 | -5 | 20*
Cc1cc([N+](=O)[O-])c(C)cc1-c1ccc(/C=N/NC(=O)Cn2nnnc2N)o1 | -3 | 5 | -4 | 33* | -3 | -11 | -3 | 42*
Cn1c(-c2sccc2OCc2ccccc2)n[nH]c1=S | 14 | 9 | -2 | 35* | -2 | 72* | -7 | 54*
Cc1c(C(=O)O)cccc1-c1ccc(/C=N/Nc2ccc(Br)cc2)o1 | -16 | -18 | -1 | -1 | x | x | x | x
CC(=O)Nc1ccc2c(CSc3nnc(N)s3)cc(=O)oc2c1 | 7 | -12 | 2 | 21* | -4 | 10 | -7 | 5
CCCCOc1ccc(C(=O)NCC(=O)NC2CCCCC2)cc1 | 9 | x | x | x | x | x | x | x
CCN(CC)c1ccc(NC(=O)CSc2nnc(-c3ccc(Cl)cc3)n2Cc2ccco2)cc1 | -3 | x | x | x | x | x | x | x
COc1ccccc1C(=O)NC1CCCCN(Cc2ccc(C)cc2)C1=O (stereo not given) | 0 | x | x | x | x | x | x | x
CCOC(=O)CNC(=S)SC | -1 | 0 | -1 | -2 | x | x | x | x
Cc1c(CC(=O)O)c(=O)oc2c(C)c3occ(-c4ccc(F)cc4)c3cc12 | -5 | -17 | 2 | 15* | 1 | 5 | -12 | 25*
O=C(NCc1ccccc1)C1CCN(c2nc(-c3ccc(Br)cc3)cs2)CC1 | -1 | x | x | x | x | x | x | x
CN1C(c2ccccc2)CC(C)(O)CC1c1ccccc1 (stereo not given) | 0 | x | x | x | x | x | x | x
CNC(=O)C1CCC(=O)N1Cc1c[nH]c2ccccc12 (stereo not given) | -3 | x | x | x | x | x | x | x
O=C(Nc1ccccc1C(F)(F)F)c1cnccn1 | 2 | 2 | -4 | -2 | x | x | x | x
CC(Oc1cc2oc(=O)c3c(c2cc1Cl)CCCC3)C(=O)NCCN1CCOCC1 (stereo not given) | 1 | -5 | 1 | 13* | -4 | -3 | -5 | 15*
Cc1n[nH]c(C)c1CCCCOc1ccccc1 | -5 | 1 | 0 | 1 | x | x | x | x
COc1ccc(C(=O)C[n+]2cccc3cc(OC)ccc32)cc1 | -3 | -1 | -4 | 0 | x | x | x | x
COc1ccc(OC)c(C2=Nn3c(nnc3-c3cc(OC)c(OC)c(OC)c3)SC2)c1 | -8 | -4 | -4 | 13* | -3 | 3 | -6 | 26*
